Test results: PubChem BioAssay
Records with an inconclusive call do not appear.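 The calls were made as follows, unless noted: active = inhibition over a set limit, the all-compound mean plus 3 SD, in both replicate runs; inconclusive = over that limit in just one replicate run; inactive = at or under that limit in both runs.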

Tests used:
[1] = OD615 S. cerevisiae growth inhibition, permissive medium, pilot counter-assay, permissive growth control for S. cerevisiae lifespan shortening project (AID 705;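 active = growth inhibition above 25% in both replicates, a cutoff set 3 SD above the mean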); conditions: OD615, 24 h, at 10 µM, stronger effect = higher value
In short: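 Material: engineered DeaD yeast; compound dosing: one dose 10 µM, DMSO 0.25% final; measure: yeast growth inhibition indicated by reduced 24 h OD615; detection: OD615 turbidity read; incubation: cells pre-grown 4 h, then 24 h compound exposure, 30 °C humidified; medium: permissive synthetic complete medium with raffinose and galactose carbon sources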

[2] = Restrictive medium S. cerevisiae growth inhibition, OD615, pilot screen of yeast lifespan reduction project, restrictive growth control (AID 706;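 active = growth inhibition above a set limit, 3 SD over mean compound inhibition, in both replicates, cut at about 43% in these data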;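 also: modified DeaD lifespan yeast strain shifted to restrictive glucose medium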); conditions: OD615, 48 h, at 10 µM, stronger effect = higher value
In short: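 material = engineered S. cerevisiae DeaD strain | medium = glucose-based CSMM-D restrictive medium | times = 4 h pre-incubation, 48 h exposure at 30 °C | technique = OD615 absorbance reading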

[3] = viability gain of MRP-1-high H69AR cells under doxorubicin, pilot screen, MRP-1 activator project, CellTiter-Glo, duplicate (AID 807;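 active = viability increase at or above a cutoff of the median across tested compounds plus 3 SD, cut at about 8.5% in these data, passing the limit was not always enough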;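 also: compound pretreatment 18-22 h then 72 h combined with doxorubicin; 0% = doxorubicin alone and 100% = vehicle without doxorubicin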); conditions: H69AR viability with doxorubicin, CellTiter-Glo luminescence; at 10 µM; stronger effect = higher value
[4] = growth suppression of beta-catenin knockout HCT116, pilot screen, human colon tumor cells (AID 823;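 active = cell viability at or below a set limit in both duplicate runs, the limit being the all-compound median minus 4 SD, cut at about 23% in these data, passing the limit was not always enough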;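 also: 0% = wells killed by 20 µM Hyamine and 100% = untreated DMSO cell wells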); conditions: CellTiter-Glo, 60 h, at 10 µM, stronger effect = lower value
[5] = growth suppression of PTEN-deleted HCT116, pilot screen, cell-based, HCT116 clonal line, CellTiter-Glo (AID 824;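 active = viability at or below 27.92% in each of two runs, the all-compound median minus 4 SD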;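 also: 0% = 20 µM Hyamine control and 100% = vehicle cell control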); conditions: 60 h, at 10 µM, stronger effect = lower value
[6] = inhibitors of the yeast RAM network, pilot screen, dse1pr::URA3 reporter, 5-FOA selection (AID 869);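 also: 0% = DMSO wells with no growth and 100% = 10 µM 1-NA-PP1 with full growth; RAM network block rescues cells from 5-FOA so hits raise OD615 growth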; conditions: S. cerevisiae dse1pr::URA3 5-FOA growth, OD615, 2 d; at 10 µM; stronger effect = higher value; strain carries analog-sensitive mutant Cbk1 kinase
[7] = RAM signaling pathway blockade in yeast – S. cerevisiae, Pdr1DBD-CYC8 efflux-inhibited sensitized strain, primary screen (AID 1298;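 active = RAM network inhibition above 8.4% in each of two replicates, 3 SD over the compound average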;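 also: 0% = DMSO untreated cells without growth and 100% = 10 µM 1-NA-PP1 full growth; higher means more yeast growth rescued from 5-FOA killing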); conditions: S. cerevisiae cbk1-as DSE1-URA3 strain, 5-FOA growth OD615, 2 d; at 50 µM; stronger effect = higher value

COc1ccc(S(=O)(=O)n2cnc3cc(C)c(C)cc32)cc1
inactive: growth inhibition [1] 3.51% | growth inhibition [2] 6.05% | viability increase [3] -1.56% | viability [4] 90.9% | viability [5] 93.4% | inhibition [6] 1.26% | RAM network inhibition [7] -1.04%

COc1cccc(C(=O)Nc2cc(=O)n(C)c(=O)n2C)c1OC
inactive: growth inhibition [1] -1.72% | growth inhibition [2] -6.04% | viability increase [3] -2.46% | viability [4] 105% | viability [5] 98.8% | inhibition [6] 1.94% | RAM network inhibition [7] 1.14%

COc1ccccc1N1C(=O)C2CC=CC(C)C2C1=O (stereo not drawn)
inactive: growth inhibition [1] -0.615% | growth inhibition [2] 2.32% | viability increase [3] -0.91% | viability [4] 89.4% | viability [5] 94% | inhibition [6] 0.52% | RAM network inhibition [7] 2.25%

Cc1ccc(Cl)cc1NC(=O)Cn1cc2c(n1)CCCC2
inactive: growth inhibition [1] -3.65% | growth inhibition [2] 8.66% | viability increase [3] -2.72% | viability [4] 110% | viability [5] 97% | inhibition [6] -0.18% | RAM network inhibition [7] 0.23%

CC1CCN(CCCn2c(=S)[nH]c3ccccc3c2=O)CC1
inactive: growth inhibition [1] 1.02% | growth inhibition [2] 10.3% | viability increase [3] -2.18% | viability [4] 91.3% | viability [5] 93.7% | inhibition [6] 1.1% | RAM network inhibition [7] 0.66%

O=C(O)CN1C(=O)COc2cc(S(=O)(=O)N3CCCC3)ccc21
inactive: growth inhibition [1] 4.97% | growth inhibition [2] -0.475% | viability increase [3] 0.05% | viability [4] 94.8% | viability [5] 102% | inhibition [6] 0% | RAM network inhibition [7] 2.14%

COc1ccc(NC2=C(C)C(=O)CC2)cc1
inactive: growth inhibition [1] 7.55% | growth inhibition [2] -3.12% | viability increase [3] -4.82% | viability [4] 65.9% | viability [5] 69.5% | inhibition [6] 0.505% | RAM network inhibition [7] 1.49%

CCCC(=O)NCCCCNC(=O)CCC
inactive: growth inhibition [1] 2.78% | growth inhibition [2] 2.44% | viability increase [3] -0.9% | viability [4] 96.4% | viability [5] 101% | inhibition [6] 0.09% | RAM network inhibition [7] 4.07%

O=C1CN(C(=O)CN2CCOCC2)C(c2ccccc2)c2cc(Br)ccc2N1 (stereo not drawn)
inactive: growth inhibition [1] -9.19% | growth inhibition [2] -11.4% | viability increase [3] -3.48% | viability [4] 96.4% | viability [5] 92.8% | inhibition [6] 0.785% | RAM network inhibition [7] 1.01%

COc1ccc(-c2nc(CS(=O)CC(=O)NCc3cccnc3)c(C)o2)cc1 (stereo not drawn)
inactive: growth inhibition [1] 2.57% | growth inhibition [2] -2.7% | viability increase [3] -4.05% | viability [4] 89.3% | viability [5] 92.5% | inhibition [6] 1.14% | RAM network inhibition [7] 1.62%

CC(C)(C)c1ccc(NC(=O)NCc2ccco2)cc1
inactive: growth inhibition [1] -8.65% | growth inhibition [2] 2.62% | viability increase [3] -5% | viability [4] 63.8% | viability [5] 64.5% | inhibition [6] 1.23% | RAM network inhibition [7] -0.31%

O=C(NCCN1CCOCC1)c1ccc2c(c1)ncn2C1CCCC1
inactive: growth inhibition [1] -10% | growth inhibition [2] 5.44% | viability increase [3] -0.55% | viability [4] 106% | viability [5] 105% | inhibition [6] 1.44% | RAM network inhibition [7] 4.43%

CCN(CC)c1ccc(C=Nc2ccc(C#N)cc2)c(O)c1
inactive: growth inhibition [1] -18.8% | growth inhibition [2] -19.5% | viability increase [3] -0.93% | viability [4] 99.4% | viability [5] 96.3% | inhibition [6] 1.43% | RAM network inhibition [7] 5.13%

O=C(Cn1nnc(-c2ccccc2F)n1)Nc1cccc2ncccc12
inactive: growth inhibition [1] 1.42% | growth inhibition [2] -14.2% | viability increase [3] -2.32% | viability [4] 103% | viability [5] 98% | inhibition [6] 1.36% | RAM network inhibition [7] 2.23%

CCOc1ccccc1N(CC(=O)Nc1ccccc1C(=O)O)S(C)(=O)=O
inactive: growth inhibition [1] -15.5% | growth inhibition [2] -9.54% | viability increase [3] 0.9% | viability [4] 97.5% | viability [5] 85.1% | inhibition [6] 0.11% | RAM network inhibition [7] 5.86%

Cc1onc(-c2ccccc2Cl)c1C(=O)Nc1ccc(OCC(=O)N2CCOCC2)cc1
inactive: growth inhibition [1] 2.78% | growth inhibition [2] 5.62% | viability increase [3] -2.3% | viability [4] 104% | viability [5] 99.5% | inhibition [6] 1.5% | RAM network inhibition [7] 5.11%

O=C(CC(c1ccccc1)c1ccccc1O)NCCN1CCOCC1 (stereo not drawn)
inactive: growth inhibition [1] 0.155% | growth inhibition [2] -2.5% | viability increase [3] -2.74% | viability [4] 102% | viability [5] 95.6% | inhibition [6] 3.25% | RAM network inhibition [7] 2.36%

Cc1cc(C)n(S(=O)(=O)c2ccc(Cl)c(Cl)c2Cl)n1
inactive: growth inhibition [1] -8.03% | growth inhibition [2] 4.29% | viability increase [3] -4.34% | viability [4] 86% | viability [5] 84.6% | inhibition [6] 1.17% | RAM network inhibition [7] 3.65%

C=CCc1c(C)nc(SCc2nc3ccccc3c(=O)[nH]2)[nH]c1=O
inactive: growth inhibition [1] 3.73% | growth inhibition [2] 15.9% | viability increase [3] 0.9% | viability [4] 94.2% | viability [5] 96.7% | inhibition [6] 0.91% | RAM network inhibition [7] 1.65%

CCOc1ccc(C2NC(=O)c3n[nH]c(C)c32)cc1 (stereo not drawn)
inactive: growth inhibition [1] -3.56% | growth inhibition [2] 8.35% | viability increase [3] 1.63% | viability [4] 107% | viability [5] 103% | inhibition [6] 1.07% | RAM network inhibition [7] 0.36%

CCN(CC)c1cccc(OC2=NS(=O)(=O)c3ccccc32)c1
inactive: growth inhibition [1] -1.53% | growth inhibition [2] 0.2% | viability increase [3] -1.25% | viability [4] 99.1% | viability [5] 97.8% | inhibition [6] 1.63% | RAM network inhibition [7] 5.72%

COc1cc(NC(=O)c2onc(C)c2Cl)c(OC)cc1Cl
inactive: growth inhibition [1] -3% | growth inhibition [2] -6.72% | viability increase [3] -5.82% | viability [4] 91.7% | viability [5] 94.5% | inhibition [6] 1.35% | RAM network inhibition [7] 3.23%

COc1cccc(C2CC(c3cccc(OC)c3)n3nc(N)nc3N2)c1 (stereo not drawn)
inactive: growth inhibition [1] -4.01% | growth inhibition [2] 3.82% | viability increase [3] -2.05% | viability [4] 95.2% | viability [5] 92.6% | inhibition [6] 0.07% | RAM network inhibition [7] 2.5%

Cc1ccc(CCNC(=O)CS(=O)Cc2nc(-c3cccc(C)c3)oc2C)cc1 (stereo not drawn)
inactive: growth inhibition [1] -4.94% | growth inhibition [2] 2.34% | viability increase [3] 2.47% | viability [4] 85.3% | viability [5] 86.9% | inhibition [6] 2.59% | RAM network inhibition [7] 6.2%
